Active and inactive are the calls of the source. The rule behind the calls is not given here.
The molecules below were run against T1, Ubiquitin carboxyl-terminal hydrolase 2 (Homo sapiens) (UniProt O75604) (assay: (§1) Inhibition of human USP2a (258 to 605 residues) expressed in Escherichia coli BL21(DE3) using Ub-AMC as substrate incubated for 30 mins measured at 30 secs interval by fluorescence assay). Conditions: not given.
T1 sequence (whole entry): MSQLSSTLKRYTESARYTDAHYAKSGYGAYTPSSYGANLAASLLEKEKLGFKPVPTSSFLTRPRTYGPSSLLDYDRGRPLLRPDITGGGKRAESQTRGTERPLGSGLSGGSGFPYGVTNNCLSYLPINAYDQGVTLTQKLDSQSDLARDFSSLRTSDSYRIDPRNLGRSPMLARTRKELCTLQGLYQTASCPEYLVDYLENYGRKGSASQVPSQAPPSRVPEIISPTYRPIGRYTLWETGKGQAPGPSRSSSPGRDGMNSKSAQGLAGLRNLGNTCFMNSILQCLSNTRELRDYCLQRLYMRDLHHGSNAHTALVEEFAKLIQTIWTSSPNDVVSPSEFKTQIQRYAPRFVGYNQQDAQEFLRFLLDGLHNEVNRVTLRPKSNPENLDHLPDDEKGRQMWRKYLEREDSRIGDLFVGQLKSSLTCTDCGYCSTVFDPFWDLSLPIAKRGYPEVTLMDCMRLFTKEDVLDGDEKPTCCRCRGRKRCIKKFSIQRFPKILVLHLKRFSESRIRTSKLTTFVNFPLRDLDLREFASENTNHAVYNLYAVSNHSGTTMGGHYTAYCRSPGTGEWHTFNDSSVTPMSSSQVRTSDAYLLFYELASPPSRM
How it was run: (§2)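 USP2a purified by Ni-chelate, Q-Sepharose flow-through and gel filtration in PBS pH 7.4 with 5 mM DTT. Enzyme at 10 nM in 50 mM Tris/HCl pH 7.5, 1 mM EDTA, 1 mM MgCl2, preincubated 30 min with compound. Ub-AMC 500 nM then added. Fluorescence (ex 355/em 460 nm) read every 30 s. Turbidity checked at 600 nm. Excess wild-type ubiquitin served as positive control. Percent inhibition was fitted to dose-response curves.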
`NC(=O)c1c(NC(=O)COCc2cc(-c3cccs3)on2)sc2c1CCCC2` was tested, and the inhibition was “Dose-dependent effect”.

The molecules below were run against T2, Ubiquitin carboxyl-terminal hydrolase 2 (Homo sapiens, UniProt O75604) (assay: as §1). Conditions: not given.
T2 sequence (O75604 whole entry): T1 sequence (whole entry)
How it was run: as §2
With `O=C(O)COCc1cc(-c2cccs2)on1` the IC50 was “Not Active”.
For `Cl.NCc1ccc(Cc2cccs2)cc1`, the IC50 was “Not Active”.
`CC(C)(C)OC(=O)CNC(=O)c1cc(-c2cccs2)on1` was tested, and the IC50 was “Not Active”.
`O=C(O)c1cc(-c2cccs2)on1` was tested, and the IC50 was “Not Active”.
With `CN1CCOc2cc(C#N)ccc21` the IC50 was “Not Active”.
With `Cc1c(CO)cnn1-c1ccccc1` the IC50 was “Not Active”.
In the case of `O=C(O)CNC(=O)c1cc(-c2cccs2)on1`, the IC50 is reported as “Not Active”.
`O=C(OCc1cc(-c2cccs2)on1)c1ccc(S(=O)(=O)N2CCOCC2)cc1` was tested, and the IC50 was “Not Active”.
With `COc1ccc(N2CC(C(=O)OCc3cc(-c4cccs4)on3)CC2=O)cc1` (stereo unspecified) the IC50 was “Not Active”.

Same assay, conditions: read-out: IC50
In the case of `OCc1cc(-c2cccs2)on1`, the IC50 is reported as 1300 µM.
With `CC(Oc1ccc(C#N)cc1)C(=O)OCc1cc(-c2cccs2)on1` (stereo unspecified) the IC50 was > 50 µM.
In the case of `Cc1cc(C#N)cc(C)c1O`, the IC50 is reported as > 5000 µM.
With `CCCn1nc(C(=O)OCc2cc(-c3cccs3)on2)c2ccccc2c1=O` the IC50 was > 100 µM.
For `NCc1ccc(-c2csnn2)cc1`, the IC50 was > 5000 µM.
In the case of `Nc1cc(-c2ccccc2)n[nH]1`, the IC50 is reported as > 5000 µM.
Molecule `NC(=O)c1c(N)sc2c1CCCC2` has an IC50 of 8.7 µM.
Work on `NC(=O)c1c(NC(=O)COCc2cc(-c3cccs3)on2)sc2c1CCCC2` yielded an IC50 of 3.3 µM.

What follows are molecules tested against T1, Ubiquitin carboxyl-terminal hydrolase 2 (Homo sapiens) (assay: Inhibition of USP2a in human HCT116 cells assessed as downregulation of cycline D1 expression at 20 uM after 48 hrs by Western blot analysis). Conditions: not given.
Format: cell-based
How it was run: (§3)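 HCT 116 and MCF-7 cells were exposed to 20 μM compound or an equivalent DMSO portion and cultured for 48 h. Cyclin D1 levels were then assessed by western blot.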
In the case of `OCc1cc(-c2cccs2)on1`, the inhibition is reported as “inactive”.
For `NC(=O)c1c(NC(=O)COCc2cc(-c3cccs3)on2)sc2c1CCCC2`, the inhibition was “Active”.

Each molecule was assayed against T1, Ubiquitin carboxyl-terminal hydrolase 2 (Homo sapiens) (assay: (§4) Binding affinity to 15N-Gly/Cys/Ser/Trp-labeled human USP2a expressed in Escherichia coli BL21(DE3) assessed as change in chemical shift by NMR method). Conditions: not given.
How it was run: (§5)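 Selectively 15N-Gly/Cys/Ser/Trp-labeled USP2a from gel filtration in PBS pH 7.4 with 5 mM DTT, with 10% D2O added for lock. Ligand stock was 50 mM in d6-DMSO. Titration run in three steps at protein:compound ratios 1:1, 1:5 and 1:15. Binding followed as cross-peak shifts.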
For `COC(=O)c1ccc2cc[nH]c2c1`, the Activity was “inactive”.
In the case of `COc1ccc2c(c1)CCCC2=O`, the Activity is reported as “inactive”.
In the case of `Nc1cc(-c2ccccc2)n[nH]1`, the Activity is reported as “inactive”.
For `CSc1nnc(-n2cccc2)s1`, the Activity was “inactive”.
`Nc1ccc(-c2cnco2)cc1` was tested, and the Activity was “inactive”.

What follows are molecules tested against T2, Ubiquitin carboxyl-terminal hydrolase 2 (assay: as §4). Conditions: not given.
How it was run: as §5
`OCc1cc(-c2cccs2)on1` was tested, and the Kd was 900 µM.

The molecules below were run against Ubiquitin carboxyl-terminal hydrolase 7 (Homo sapiens) (UniProt Q93009) (assay: Inhibition of human USP7 (208 to 561 residues) catalytic domain expressed in Escherichia coli BL21(DE3) at 10 to 2000 uM using Ub-AMC as substrate incubated for 30 mins measured at 30 secs interval by fluorescence assay). Conditions: not given.
Sequence of Ubiquitin carboxyl-terminal hydrolase 7 (Homo sapiens) (Q93009 whole entry, looked up, the tested form may be a part): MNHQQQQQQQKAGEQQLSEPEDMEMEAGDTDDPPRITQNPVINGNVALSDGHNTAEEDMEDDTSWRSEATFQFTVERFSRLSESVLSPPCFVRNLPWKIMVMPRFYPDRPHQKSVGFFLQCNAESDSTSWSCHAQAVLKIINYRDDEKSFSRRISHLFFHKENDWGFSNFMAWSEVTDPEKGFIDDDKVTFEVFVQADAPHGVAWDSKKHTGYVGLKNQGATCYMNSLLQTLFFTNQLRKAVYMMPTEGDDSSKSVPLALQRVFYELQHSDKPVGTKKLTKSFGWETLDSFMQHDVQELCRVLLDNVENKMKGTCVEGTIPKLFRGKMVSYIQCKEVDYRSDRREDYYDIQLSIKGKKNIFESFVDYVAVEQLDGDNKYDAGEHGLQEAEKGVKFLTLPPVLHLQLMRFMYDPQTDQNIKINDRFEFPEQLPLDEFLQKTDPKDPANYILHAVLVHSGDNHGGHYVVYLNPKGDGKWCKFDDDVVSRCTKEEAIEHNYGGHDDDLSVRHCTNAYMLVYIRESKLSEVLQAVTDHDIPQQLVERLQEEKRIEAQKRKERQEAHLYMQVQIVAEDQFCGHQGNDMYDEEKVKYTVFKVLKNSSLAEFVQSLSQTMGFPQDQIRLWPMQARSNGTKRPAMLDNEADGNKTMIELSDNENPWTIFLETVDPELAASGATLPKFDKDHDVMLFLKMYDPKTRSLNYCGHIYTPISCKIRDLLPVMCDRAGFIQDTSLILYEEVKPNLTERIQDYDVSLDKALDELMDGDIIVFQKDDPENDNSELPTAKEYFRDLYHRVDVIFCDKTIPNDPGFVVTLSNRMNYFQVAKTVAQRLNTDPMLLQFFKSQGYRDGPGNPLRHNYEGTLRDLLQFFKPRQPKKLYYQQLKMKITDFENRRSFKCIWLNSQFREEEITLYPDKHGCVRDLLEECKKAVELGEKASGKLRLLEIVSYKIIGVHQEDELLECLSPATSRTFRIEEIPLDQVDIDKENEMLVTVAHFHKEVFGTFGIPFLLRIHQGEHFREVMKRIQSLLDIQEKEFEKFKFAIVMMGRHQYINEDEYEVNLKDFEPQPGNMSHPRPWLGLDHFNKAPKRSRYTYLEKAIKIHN
How it was run: (§6)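 GST-tagged USP7 catalytic domain (208-561) was expressed at 16 °C overnight. Tag removed with PreScission protease, then purified by Q-Sepharose, Mono Q and gel filtration in 50 mM Tris/HCl, 150 mM NaCl, 2 mM DTT. Activity measured by Ub-AMC hydrolysis (500 nM substrate, ex 355/em 460 nm, 30 s reads) after 30 min preincubation with compound. Values are mean ± SD.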
In the case of `OCc1cc(-c2cccs2)on1`, the inhibition is reported as “inactive”.

Each molecule was assayed against Ubiquitin carboxyl-terminal hydrolase 7 (Homo sapiens) (UniProt Q93009) (assay: Inhibition of human USP7 (208 to 561 residues) catalytic domain expressed in Escherichia coli BL21(DE3) at 10 uM using Ub-AMC as substrate incubated for 30 mins measured at 30 secs interval by fluorescence assay). Conditions: not given.
How it was run: as §6
`NC(=O)c1c(NC(=O)COCc2cc(-c3cccs3)on2)sc2c1CCCC2` was tested, and the inhibition was “inactive”.

These molecules were tested against T1, Ubiquitin carboxyl-terminal hydrolase 2 (Homo sapiens) (assay: Inhibition of USP2a in human MCF7 cells assessed as downregulation of cycline D1 expression at 20 uM after 48 hrs by Western blot analysis). Conditions: not given.
Format: cell-based
How it was run: as §3
`OCc1cc(-c2cccs2)on1` was tested, and the inhibition was “inactive”.
`NC(=O)c1c(NC(=O)COCc2cc(-c3cccs3)on2)sc2c1CCCC2` was tested, and the inhibition was “Active”.

Each molecule was assayed against T1, Ubiquitin carboxyl-terminal hydrolase 2 (Homo sapiens) (assay: Inhibition of human USP2a (258 to 605 residues) expressed in Escherichia coli BL21(DE3) at 2000 uM using Ub-AMC as substrate incubated for 30 mins measured at 30 secs interval by fluorescence assay). Conditions: not given.
How it was run: as §2
For `OCc1cc(-c2cccs2)on1`, the inhibition was “Active”.
